Results taken from ChEMBL document CHEMBL3826935, “Synthesis and Pharmacology of (Pyridin-2-yl)methanol Derivatives as Novel and Selective Transient Receptor Potential Vanilloid 3 Antagonists” (J Med Chem, 2016).

target: T1, Transient receptor potential cation channel subfamily V member 3 (Homo sapiens) (UniProt Q8NET8); test: Antagonist activity at human TRPV3 expressed in recombinant HEK293 cells assessed as inhibition of 2-APB induced calcium flux by FLIPR analysis; format: cell-based; details: not given
T1 sequence (whole entry): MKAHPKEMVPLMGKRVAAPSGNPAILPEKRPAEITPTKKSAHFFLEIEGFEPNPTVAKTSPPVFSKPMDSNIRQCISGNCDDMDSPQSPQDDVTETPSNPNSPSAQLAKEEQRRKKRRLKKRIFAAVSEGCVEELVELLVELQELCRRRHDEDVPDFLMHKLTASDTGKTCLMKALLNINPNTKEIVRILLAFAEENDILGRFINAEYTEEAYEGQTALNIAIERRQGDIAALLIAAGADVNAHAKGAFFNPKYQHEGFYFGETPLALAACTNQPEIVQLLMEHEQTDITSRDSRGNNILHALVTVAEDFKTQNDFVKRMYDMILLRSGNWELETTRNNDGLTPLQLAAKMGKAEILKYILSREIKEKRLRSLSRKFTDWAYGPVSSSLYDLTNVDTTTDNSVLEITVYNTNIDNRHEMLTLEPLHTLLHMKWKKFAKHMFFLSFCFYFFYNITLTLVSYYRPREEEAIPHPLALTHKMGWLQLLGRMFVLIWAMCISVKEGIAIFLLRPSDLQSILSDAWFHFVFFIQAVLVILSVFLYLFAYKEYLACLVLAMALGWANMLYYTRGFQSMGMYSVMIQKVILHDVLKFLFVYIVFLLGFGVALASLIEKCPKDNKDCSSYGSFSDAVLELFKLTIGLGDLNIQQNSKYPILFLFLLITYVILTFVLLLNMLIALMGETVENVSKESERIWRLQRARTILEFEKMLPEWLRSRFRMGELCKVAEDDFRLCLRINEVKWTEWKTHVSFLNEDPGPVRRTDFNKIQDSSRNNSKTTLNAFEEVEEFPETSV
Summary of the method: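 HEK293 cells stably expressing human TRPV3 (I25V variant), plated the day before in DMEM + 10% FBS at 37 °C, 5% CO2. Calcium 4 dye loaded in Ca/Mg-free HEPES D-PBS pH 7.4 for 1–2 h at room temperature. Compound dilutions added with 3 min baseline, then 2-APB at 60 µM final; Ca2+ flux read 3 min on FLIPR. Kb from at least duplicates, averaged across independent runs.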

SMILES | Kb [nM]
O[C@@]1(c2ccccn2)CC[C@@H](c2ccc(C(F)(F)F)cc2)C1 | 240
C[C@]1(O)C[C@](c2ccc(OC(F)(F)F)cc2)([C@H](O)c2ccccn2)C1 | 1510
O[C@]1(c2ccccn2)CC[C@@H](c2ccc(C(F)(F)F)cc2)C1 | 130
O[C@H](c1ccccn1)[C@@]1(c2ccc(Cl)c(Cl)c2)CCCO1 | 43
CC(O)(c1ccccn1)C1(c2ccc(Cl)c(Cl)c2)CCC1 (racemic) | 3400
OC(c1ccccn1)C1(c2ccccc2OC(F)(F)F)CCC1 (racemic) | 550
O[C@H](c1ccccn1)C1(c2ccc(Cl)c(Cl)c2)CC(F)(F)C1 | 80
OC(c1ccccn1)C1(c2ccc(Cl)c(Cl)c2)COC1 (centres undefined) | 7370
C[C@@]1(c2ccc(OC(F)(F)F)cc2)C[C@@](O)(c2ccccn2)CO1 (single isomer, unassigned) | 1120
C[C@@]1(c2ccc(OC(F)(F)F)cc2)C[C@](O)(c2ccccn2)CO1 | 1710
O[C@H](c1ccccn1)[C@]1(c2ccc(Cl)c(Cl)c2)CCO1 | 150

Next, values leading:

Kb [nM] | SMILES
90 | O[C@H](c1ccccn1)[C@]1(c2cccc(C(F)(F)F)c2)C[C@H](O)C1
610 | O[C@@]1(c2ccccn2)CC[C@H](c2ccc(C(F)(F)F)cc2)C1
540 | O[C@]1(c2ccccn2)CC[C@H](c2ccc(C(F)(F)F)cc2)C1
60 | O[C@H](c1ccccn1)[C@]1(c2ccnc(C(F)(F)F)c2)C[C@H](O)C1
470 | O[C@H](c1ccccn1)[C@]1(c2ccc(Cl)c(Cl)c2)CCCO1
380 | O[C@H](c1ccccn1)[C@@]1(c2ccc(Cl)c(Cl)c2)CCO1
1540 | OC(c1ncccn1)C1(c2ccc(OC(F)(F)F)cc2)CCC1 (racemic)
910 | OC(c1ccc(F)cn1)C1(c2ccc(Cl)c(Cl)c2)CCC1 (racemic)

test system: Liver microsome; test: Unbound intrinsic clearance in rat liver microsomes after 5 hrs by LC-MS/MS analysis; format: ADME; details: not given; call rule not given here
Summary of the method: (§1)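 Microsomal stability run in an automated high-throughput plate format. Intrinsic clearance corrected for nonspecific microsomal binding using measured unbound fraction (fu,mic), reported as unbound Clint in L/h/kg.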

SMILES | CL free [mL/min/kg]
O[C@@]1(c2ccccn2)CC[C@@H](c2ccc(C(F)(F)F)cc2)C1 | 2520
C[C@]1(O)C[C@](c2ccc(OC(F)(F)F)cc2)([C@H](O)c2ccccn2)C1 | 100
O[C@]1(c2ccccn2)CC[C@@H](c2ccc(C(F)(F)F)cc2)C1 | 7670
O[C@H](c1ccccn1)[C@@]1(c2ccc(Cl)c(Cl)c2)CCCO1 | 2980
CC(O)(c1ccccn1)C1(c2ccc(Cl)c(Cl)c2)CCC1 (racemic) | 6330
OC(c1ccccn1)C1(c2ccccc2OC(F)(F)F)CCC1 (racemic) | 1830
O[C@H](c1ccccn1)C1(c2ccc(Cl)c(Cl)c2)CC(F)(F)C1 | 850
OC(c1ccccn1)C1(c2ccc(Cl)c(Cl)c2)COC1 (centres undefined) | 417
C[C@@]1(c2ccc(OC(F)(F)F)cc2)C[C@@](O)(c2ccccn2)CO1 (single isomer, unassigned) | 333
C[C@@]1(c2ccc(OC(F)(F)F)cc2)C[C@](O)(c2ccccn2)CO1 | 383
O[C@H](c1ccccn1)[C@]1(c2ccc(Cl)c(Cl)c2)CCO1 | 50

Next, values leading:

CL free [mL/min/kg] | SMILES
183 | O[C@H](c1ccccn1)[C@]1(c2cccc(C(F)(F)F)c2)C[C@H](O)C1
350 | O[C@@]1(c2ccccn2)CC[C@H](c2ccc(C(F)(F)F)cc2)C1
1430 | O[C@]1(c2ccccn2)CC[C@H](c2ccc(C(F)(F)F)cc2)C1
50 | O[C@H](c1ccccn1)[C@]1(c2ccnc(C(F)(F)F)c2)C[C@H](O)C1
1000 | O[C@H](c1ccccn1)[C@@]1(c2ccc(Cl)c(Cl)c2)CCO1
483 | OC(c1ncccn1)C1(c2ccc(OC(F)(F)F)cc2)CCC1 (racemic)
3170 | OC(c1ccc(F)cn1)C1(c2ccc(Cl)c(Cl)c2)CCC1 (racemic)

test system: Liver microsome; test: Unbound intrinsic clearance in human liver microsomes after 5 hrs by LC-MS/MS analysis; format: ADME; details: not given; summary of the method: as §1

SMILES | CL free [mL/min/kg]
O[C@@]1(c2ccccn2)CC[C@@H](c2ccc(C(F)(F)F)cc2)C1 | 150
C[C@]1(O)C[C@](c2ccc(OC(F)(F)F)cc2)([C@H](O)c2ccccn2)C1 | 50
O[C@]1(c2ccccn2)CC[C@@H](c2ccc(C(F)(F)F)cc2)C1 | 383
O[C@H](c1ccccn1)[C@@]1(c2ccc(Cl)c(Cl)c2)CCCO1 | 383
CC(O)(c1ccccn1)C1(c2ccc(Cl)c(Cl)c2)CCC1 (racemic) | 1670
OC(c1ccccn1)C1(c2ccccc2OC(F)(F)F)CCC1 (racemic) | 1230
O[C@H](c1ccccn1)C1(c2ccc(Cl)c(Cl)c2)CC(F)(F)C1 | 250
OC(c1ccccn1)C1(c2ccc(Cl)c(Cl)c2)COC1 (centres undefined) | 130
C[C@@]1(c2ccc(OC(F)(F)F)cc2)C[C@@](O)(c2ccccn2)CO1 (single isomer, unassigned) | 67
C[C@@]1(c2ccc(OC(F)(F)F)cc2)C[C@](O)(c2ccccn2)CO1 | 217
O[C@H](c1ccccn1)[C@]1(c2ccc(Cl)c(Cl)c2)CCO1 | 67

Results, then the compound that gave them:

CL free [mL/min/kg] | SMILES
130 | O[C@H](c1ccccn1)[C@]1(c2cccc(C(F)(F)F)c2)C[C@H](O)C1
400 | O[C@@]1(c2ccccn2)CC[C@H](c2ccc(C(F)(F)F)cc2)C1
333 | O[C@]1(c2ccccn2)CC[C@H](c2ccc(C(F)(F)F)cc2)C1
33 | O[C@H](c1ccccn1)[C@]1(c2ccnc(C(F)(F)F)c2)C[C@H](O)C1
217 | O[C@H](c1ccccn1)[C@@]1(c2ccc(Cl)c(Cl)c2)CCO1
100 | OC(c1ncccn1)C1(c2ccc(OC(F)(F)F)cc2)CCC1 (racemic)
767 | OC(c1ccc(F)cn1)C1(c2ccc(Cl)c(Cl)c2)CCC1 (racemic)

organism: Rattus norvegicus; test: Cardiotoxicity in rat assessed as increase in cardiac contractility at plasma concentration of 4.7 ug/ml; format: toxicity, organism-based; details: not given

SMILES | Activity
O[C@H](c1ccccn1)[C@]1(c2cccc(C(F)(F)F)c2)C[C@H](O)C1 | Non-toxic
O[C@H](c1ccccn1)[C@]1(c2ccnc(C(F)(F)F)c2)C[C@H](O)C1 | Non-toxic
C[C@]1(O)C[C@](c2ccc(OC(F)(F)F)cc2)([C@H](O)c2ccccn2)C1 | Non-toxic

organism: Rattus norvegicus; test: Cardiotoxicity in rat assessed as increase in mean arterial pressure; format: toxicity, organism-based, Artery; details: in vivo

SMILES | Activity
O[C@H](c1ccccn1)[C@]1(c2cccc(C(F)(F)F)c2)C[C@H](O)C1 | Non-toxic
O[C@H](c1ccccn1)[C@]1(c2ccnc(C(F)(F)F)c2)C[C@H](O)C1 | Non-toxic
C[C@]1(O)C[C@](c2ccc(OC(F)(F)F)cc2)([C@H](O)c2ccccn2)C1 | Non-toxic

target: T2, Nuclear receptor subfamily 1 group I member 2 (Homo sapiens, UniProt O75469); test: Activation of human PXR; format: ADME; details: human
T2 sequence (O75469 whole entry): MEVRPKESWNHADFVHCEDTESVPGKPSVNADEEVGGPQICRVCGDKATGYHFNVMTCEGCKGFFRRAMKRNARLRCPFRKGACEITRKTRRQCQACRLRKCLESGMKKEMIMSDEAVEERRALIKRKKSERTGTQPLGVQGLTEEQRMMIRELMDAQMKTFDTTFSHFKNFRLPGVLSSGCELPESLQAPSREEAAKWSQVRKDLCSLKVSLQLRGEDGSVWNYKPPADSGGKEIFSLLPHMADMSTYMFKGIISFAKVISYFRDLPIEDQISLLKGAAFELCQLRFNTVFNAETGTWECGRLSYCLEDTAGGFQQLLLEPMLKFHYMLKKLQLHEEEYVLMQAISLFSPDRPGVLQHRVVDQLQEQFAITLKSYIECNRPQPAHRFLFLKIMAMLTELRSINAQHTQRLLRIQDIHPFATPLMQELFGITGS

SMILES | Activity
O[C@H](c1ccccn1)[C@]1(c2cccc(C(F)(F)F)c2)C[C@H](O)C1 | Not Active
O[C@H](c1ccccn1)[C@]1(c2ccnc(C(F)(F)F)c2)C[C@H](O)C1 | Not Active
C[C@]1(O)C[C@](c2ccc(OC(F)(F)F)cc2)([C@H](O)c2ccccn2)C1 | Not Active
